Results taken from ChEMBL document CHEMBL1165950, “Design and synthesis of new potent anticancer pyrazoles with high FLT3 kinase inhibitory selectivity” (Bioorg Med Chem, 2010).

Columns and labels:
Format in all cases: functional
MDA-MB-231 [1] = test: Cytotoxicity against human MDA-MB-231 cells assessed as cell growth at 0.001 uM after 48 hrs by sulforhodamine B assay; details: MDA-MB-231, 48 h, read-out: Activity
BT-549 [2] = test: Cytotoxicity against human BT549 cells assessed as cell growth at 0.001 uM after 48 hrs by sulforhodamine B assay; details: BT-549, 48 h, read-out: Activity
How it was run: (§1)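 NCI-60 five-dose screen. Cells were grown in RPMI 1640 with 5% FBS and 2 mM L-glutamine, plated at 5000–40,000 cells/well and preincubated for 24 h. Time-zero plates were TCA-fixed. DMSO-solubilized drug was added at five concentrations (10-fold or ½-log serial dilutions) for 48 h at 37 °C, 5% CO2. Cells were TCA-fixed, stained with 0.4% SRB and read at 515 nm. Percent growth used time-zero, control and test absorbances.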

T47D [3] = test: Cytotoxicity against human T47D cells assessed as cell growth at 100 nM after 48 hrs by sulforhodamine B assay; details: read-out: Activity
OVCAR-3 [4] = test: Cytotoxicity against human OVCAR-3 cells assessed as cell growth at 10 uM; details: read-out: Activity
How it was run: (§2)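 NCI-60 screen: cells grown in RPMI 1640 with 5% FBS and 2 mM L-glutamine, plated at 5000–40,000 cells/well according to doubling time, and preincubated 24 h at 37 °C, 5% CO2. The single 10 µM dose (DMSO stock) was added, then incubated 48 h. Cells were TCA-fixed and stained with 0.4% SRB, read at 515 nm, and growth % calculated against time-zero and control plates.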

SN12C [5] = test: Cytotoxicity against human SN12C cells assessed as cell growth at 10 uM; details: read-out: Activity; how it was run: as §2
MCF7 = test: Cytotoxicity against human MCF7 cells assessed as cell growth at 10 uM; details: read-out: Activity; how it was run: as §2
HL-60(TB) [6] = test: Cytotoxicity against human HL-60(TB) cells assessed as cell growth at 0.001 uM after 48 hrs by sulforhodamine B assay; details: HL-60, 48 h, read-out: Activity
How it was run: (§3)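 NCI 60-cell panel. Cells are grown in RPMI 1640 with 5% FBS and 2 mM L-glutamine, seeded at 5000–40,000 cells/well according to doubling time, and preincubated 24 h. Time-zero plates are TCA-fixed. Compound from DMSO stock is given at five 10-fold or 1/2-log concentrations for 48 h at 37 °C, 5% CO2. Suspension cells are fixed with 80% TCA (final 16%) and SRB-stained, with absorbance at 515 nm. Percent growth is derived from Tz, control and test readings.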

HT-29 [7] = test: Cytotoxicity against human HT-29 cells assessed as cell growth at 1 uM after 48 hrs by sulforhodamine B assay; details: HT-29, 48 h, read-out: Activity
NCI-H23 = test: Cytotoxicity against human NCI-H23 cells assessed as cell growth at 0.01 uM after 48 hrs by sulforhodamine B assay; details: NCI-H23, 48 h, read-out: Activity
LOX IMVI = test: Cytotoxicity against human LOXIMVI cells assessed as cell growth at 0.01 uM after 48 hrs by sulforhodamine B assay; details: read-out: Activity
UACC-62 = test: Cytotoxicity against human UACC62 cells assessed as cell growth at 0.01 uM after 48 hrs by sulforhodamine B assay; details: UACC-62, 48 h, read-out: Activity
OVCAR-8 = test: Cytotoxicity against human OVCAR8 cells assessed as cell growth at 0.001 uM after 48 hrs by sulforhodamine B assay; details: OVCAR-8, 48 h, read-out: Activity
786-0 = test: Cytotoxicity against human 786-0 cells assessed as cell growth at 0.001 uM after 48 hrs by sulforhodamine B assay; details: 786-0, 48 h, read-out: Activity; how it was run: as §1
HL-60(TB) [8] = test: Cytotoxicity against human HL-60(TB) cells assessed as cell growth at 100 nM after 48 hrs by sulforhodamine B assay; details: HL-60, 48 h, read-out: Activity; how it was run: as §3
HOP-92 = test: Cytotoxicity against human HOP92 cells assessed as cell growth at 100 nM after 48 hrs by sulforhodamine B assay; details: HOP-92, 48 h, read-out: Activity
NCI-H460 = test: Cytotoxicity against human NCI-H460 cells assessed as cell growth at 100 nM after 48 hrs by sulforhodamine B assay; details: NCI-H460, 48 h, read-out: Activity
UO-31 = test: Growth inhibition of human UO31 cells after 48 hrs by sulforhodamine B assay; details: UO-31, 48 h
How it was run: (§4)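 NCI 60-cell screen, five-dose mode. Cells grown in RPMI 1640 with 5% FBS and 2 mM L-glutamine and plated at 5000-40,000 cells/well according to doubling time. After 24 h preincubation, a Tz plate was TCA-fixed. Five concentrations (10-fold or 1/2 log dilutions) were applied for 48 h at 37 °C. SRB staining read at 515 nm. IC50 taken from [(Ti-Tz)/(C-Tz)]×100 = 50.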

MDA-MB-231 [9] = test: Growth inhibition of human MDA-MB-231 cells after 48 hrs by sulforhodamine B assay; details: MDA-MB-231, 48 h; how it was run: as §4
T47D [10] = test: Growth inhibition of human T47D cells after 48 hrs by sulforhodamine B assay; how it was run: as §4
HT-29 [11] = test: Cytotoxicity against human HT-29 cells assessed as cell growth at 10 uM; details: read-out: Activity
How it was run: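 Single-dose NCI-60 screen at 10 µM. Cells were grown in RPMI 1640 with 5% FBS and 2 mM L-glutamine, then treated for 48 h at 37 °C. Protein was measured by SRB staining with absorbance at 515 nm. Percentage growth was recorded, and inhibition percentage was calculated as 100 minus growth percentage.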

A549 = test: Cytotoxicity against human A549 cells assessed as cell growth at 10 uM after 48 hrs by sulforhodamine B assay; details: A549, 48 h, read-out: Activity; how it was run: as §1
SF-539 = test: Cytotoxicity against human SF539 cells assessed as cell growth at 10 uM after 48 hrs by sulforhodamine B assay; details: SF-539, 48 h, read-out: Activity
SNB-75 = test: Cytotoxicity against human SNB75 cells assessed as cell growth at 10 uM after 48 hrs by sulforhodamine B assay; details: SNB-75, 48 h, read-out: Activity
MDA-MB-435 = test: Cytotoxicity against human MDA-MB-435 cells assessed as cell growth at 10 uM after 48 hrs by sulforhodamine B assay; details: MDA-MB-435, 48 h, read-out: Activity
SK-MEL-2 = test: Cytotoxicity against human SK-MEL-2 cells assessed as cell growth at 10 uM after 48 hrs by sulforhodamine B assay; details: SK-MEL-2, 48 h, read-out: Activity
OVCAR-3 [12] = test: Cytotoxicity against human OVCAR-3 cells assessed as cell growth at 10 uM after 48 hrs by sulforhodamine B assay; details: OVCAR-3, 48 h, read-out: Activity
SN12C [13] = test: Cytotoxicity against human SN12C cells assessed as cell growth at 10 uM after 48 hrs by sulforhodamine B assay; details: read-out: Activity
BT-549 [14] = test: Cytotoxicity against human BT549 cells assessed as cell growth at 10 uM after 48 hrs by sulforhodamine B assay; details: BT-549, 48 h, read-out: Activity; how it was run: as §1

COc1cc(C)cc(-c2nn(CC#N)cc2-c2ccc(-c3cccc(C(C)=O)c3)nc2)c1
growth at 0.001 µM (MDA-MB-231 [1]): 102%
growth at 0.001 µM (BT-549 [2]): 99%
growth at 0.1 µM (T47D [3]): 81%
growth at 10 µM (OVCAR-3 [4]): 12.5%
growth at 10 µM (SN12C [5]): 40.2%
growth at 10 µM (MCF7): 8.74%
growth at 0.001 µM (HL-60(TB) [6]): 94%
growth at 1 µM (HT-29 [7]): 4%
growth at 0.01 µM (NCI-H23): 91%
growth at 0.01 µM (LOX IMVI): 96%
growth at 0.01 µM (UACC-62): 90%
growth at 0.001 µM (OVCAR-8): 91%
growth at 0.001 µM (786-0): 97%
growth at 0.1 µM (HL-60(TB) [8]): 66%
growth at 0.1 µM (HOP-92): 89%
growth at 0.1 µM (NCI-H460): 84%
GI50 (UO-31): 3.18 µM
TGI (UO-31): 58.2 µM
CC50 (UO-31; read-out: LC50 (the source's name)): > 100 µM
GI50 (MDA-MB-231 [9]): 3.04 µM
LC50 (MDA-MB-231 [9]): > 100 µM
TGI (MDA-MB-231 [9]): > 100 µM
GI50 (T47D [10]): 2230 nM
LC50 (T47D [10]): > 100 µM
TGI (T47D [10]): 8.23 µM
growth at 10 µM (HT-29 [11]): 3.66%
growth at 10 µM (A549): -22%
growth at 10 µM (SF-539): -48%
growth at 10 µM (SNB-75): -36%
growth at 10 µM (MDA-MB-435): -22%
growth at 10 µM (SK-MEL-2): -14%
growth at 10 µM (OVCAR-3 [12]): -64%
growth at 10 µM (SN12C [13]): 18%
growth at 10 µM (BT-549 [14]): -24%
